Key:
[1] = target: T1, Tyrosine-protein phosphatase non-receptor type 1 (Homo sapiens, UniProt P18031); assay: In vitro inhibitory activity against human recombinant protein tyrosine phosphatase 1b (PTP1B)
T1 sequence (P18031 whole entry): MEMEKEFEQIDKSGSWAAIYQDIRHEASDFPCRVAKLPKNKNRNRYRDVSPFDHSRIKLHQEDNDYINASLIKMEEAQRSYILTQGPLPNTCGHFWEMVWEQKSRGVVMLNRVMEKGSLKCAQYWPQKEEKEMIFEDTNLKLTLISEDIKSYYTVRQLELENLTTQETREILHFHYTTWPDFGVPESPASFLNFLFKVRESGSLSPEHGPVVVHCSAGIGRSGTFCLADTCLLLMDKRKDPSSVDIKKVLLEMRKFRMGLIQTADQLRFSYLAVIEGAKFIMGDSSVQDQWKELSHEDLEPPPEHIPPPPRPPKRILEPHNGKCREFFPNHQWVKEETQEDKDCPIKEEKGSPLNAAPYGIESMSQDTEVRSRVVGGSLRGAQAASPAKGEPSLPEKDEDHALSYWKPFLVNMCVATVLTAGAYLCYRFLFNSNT
In short: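 Recombinant human PTP1B, diluted in pH 7.4 Tris-HCl/EDTA/β-mercaptoethanol buffer, preincubated 10 min at 37 °C with compound in HEPES pH 7.4. Reaction ran 30 min at 37 °C. Released phosphate was read by malachite green-ammonium molybdate at 650 nm, in quadruplicate. IC50 came from four-parameter logistic regression.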

[2] = test system: Mus musculus; assay: percentage decrease in plasma glucose in the ob/ob mouse model at 25 mg/Kg/day administered per orally; format: functional
In short: (§1)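 Genetically obese C57 B1/6J ob/ob diabetic mice, four to six per group, dosed orally once daily for 4 days. Plasma glucose is expressed as percent change relative to the vehicle-treated group, with p < 0.05 versus vehicle. Changes that are not significant are generally less than -15%. Ciglitazone served as the reference standard.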

[3] = test system: Mus musculus; assay: percentage decrease in plasma glucose in the ob/ob mouse model at 100 mg/kg/day administered per orally; format: functional; conditions: route oral; in short: as §1
[4] = target: T2, Tyrosine-protein phosphatase non-receptor type 1 (Homo sapiens) (UniProt P18031); assay: In vitro inhibitory activity against recombinant human Protein Tyrosine Phosphatase 1b at a concentration of 1 uM
T2 sequence (whole entry): T1 sequence (P18031 whole entry)
In short: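 Recombinant human PTP1B was preincubated 10 min at 37 °C with compound at 1 µM, then given 50 µM tri-phosphorylated insulin receptor dodecapeptide for 30 min at 37 °C. Liberated phosphate was measured by malachite green-molybdate absorbance at 650 nm, in quadruplicate. Values are inhibition expressed as percent of phosphatase control.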

IC50 [1] [nM] | Compound | further results
1600 | Cc1oc(-c2ccc(C(F)(F)F)cc2)nc1-c1cccc(-c2ccc(OC(Cc3ccccc3)C(=O)O)cc2)c1 (centres undefined) | –
130 | CC[C@H](Oc1c(Br)cc(-c2ccc(-c3c(Cc4ccccc4)oc4ccccc34)cc2)cc1Br)C(=O)O | –
52 | O=C(O)[C@@H](Cc1ccccc1)Oc1ccc(-c2ccc(-c3c(Cc4ccccc4)sc4ccccc34)cc2)cc1-c1ccc(Cl)cc1 | –
44 | O=C(O)C(CCN1C(=O)c2ccccc2C1=O)Oc1c(Br)cc(-c2ccc(-c3c(Cc4ccccc4)sc4ccccc34)cc2)cc1Br (centres undefined) | –
180 | O=C(O)c1ccccc1C(=O)NCCC(Oc1c(Br)cc(-c2ccc(-c3c(Cc4ccccc4)sc4ccccc34)cc2)cc1Br)C(=O)O (centres undefined) | –
590 | O=C(O)[C@H](Cc1ccccc1)Oc1ccc(-c2ccc(-c3c(Cc4ccccc4)oc4ncccc34)cc2)cc1 | –
160 | O=C(O)c1ccccc1C(=O)Nc1cc(-c2ccc(-c3c(Cc4ccccc4)oc4ccccc34)cc2)ccc1O | –
410 | Cc1ccc2oc(Cc3ccccc3)c(-c3ccc(-c4ccc(O[C@H](Cc5ccccc5)C(=O)O)cc4)cc3)c2c1 | –
920 | Oc1ccc(-c2ccc(-c3c(Cc4ccccc4)oc4ccccc34)cc2)cc1 | –
740 | O=C(c1ccccc1)c1oc2ccccc2c1-c1ccc(-c2ccc(O)cc2)cc1 | –
28 | O=C(O)c1ccc(S(=O)(=O)Oc2ccc(-c3ccc(-c4c(Cc5ccccc5)oc5ccccc45)cc3)cc2C2CCCC2)cc1O | –
82 | O=C(O)CNc1cc(-c2ccc(-c3c(Cc4ccccc4)oc4ccccc34)cc2)ccc1OCCc1ccccc1 | –
220 | O=C(O)[C@H](CCc1ccccc1)Oc1ccc(-c2ccc(-c3c(Cc4ccccc4)oc4ccccc34)cc2)cc1 | –
53 | COc1ccc(-c2cc(-c3ccc(-c4c(Cc5ccccc5)sc5ccccc45)cc3)ccc2O[C@H](Cc2ccccc2)C(=O)O)cc1 | –
340 | O=C(O)[C@H](CCN1C(=O)c2ccccc2C1=O)Oc1ccc(-c2ccc(-c3c(Cc4ccccc4)oc4ccccc34)cc2)cc1 | –
55 | O=C(O)[C@H](Cc1ccccc1)Oc1ccc(-c2ccc(-c3c(Cc4ccccc4)oc4ccccc34)cc2)cc1C1CCCC1 | –
100 | O=C(O)COc1ccc(-c2ccc(-c3c(Cc4ccccc4)sc4ccccc34)cc2)cc1-c1ccccc1 | –
120 | O=C(O)[C@@H](Cc1ccccc1)Oc1ccc(-c2ccc(-c3c(Cc4ccc(F)cc4)sc4ccccc34)cc2)cc1 | –
350 | O=C(O)[C@@H](Cc1ccccc1)Oc1ccc(-c2ccc(-c3oc4ccccc4c3Cc3ccccc3)cc2)cc1 | –
170 | O=C(O)CCCOc1ccc(-c2ccc(-c3c(Cc4ccccc4)sc4ccccc34)cc2)cc1Br | –
52 | CCOc1ccc(-c2cc(-c3ccc(-c4c(Cc5ccccc5)sc5ccccc45)cc3)ccc2OCC(=O)O)cc1 | –
360 | O=C(O)c1ccc(COc2ccc(-c3ccc(-c4c(Cc5ccccc5)oc5ccccc45)cc3)cc2)cc1 | –
130 | O=C(O)[C@H](Cc1ccccc1)Oc1ccc(-c2ccc(-c3c(Cc4ccccc4)oc4ccc(F)cc34)cc2)cc1 | –
170 | O=C(O)COc1ccc(-c2ccc(-c3c(Cc4ccccc4)oc4ccccc34)cc2)cc1C1CCCC1 | –
1160 | O=C(O)[C@@H](Cc1ccccc1)Oc1ccc(-c2ccc(-c3c(Cc4nccs4)sc4ccccc34)cc2)cc1 | –

Second part, the compound before the results:

Compound | IC50 [1] [nM] | further results
O=C(O)COc1c(Br)cc(-c2ccc(-c3c(Cc4ccccc4)sc4ccccc34)cc2)cc1Br | 100 | –
CCCCc1oc2ccccc2c1Cc1ccc(-c2ccc(OCn3cnnn3)cc2)cc1 | 510 | –
CCCCc1oc2ccccc2c1Cc1ccc2c(I)c(O)ccc2c1 | 380 | –
CCCCCCC(Oc1c(Br)cc(-c2ccc(-c3c(Cc4ccccc4)oc4ccccc34)cc2)cc1Br)C(=O)O (centres undefined) | 23 | Decrease [2]: 27%
CCCCc1oc2ccccc2c1Cc1ccc2c(Br)c(OC(Cc3ccccc3)C(=O)O)ccc2c1 (centres undefined) | – | Decrease [3]: 26%
CCCCc1oc2ccccc2c1-c1ccc(-c2ccc(OC(Cc3ccccc3)C(=O)O)cc2)cc1 (centres undefined) | – | Decrease [3]: 34%
O=C(O)[C@@H](Cc1ccccc1)Oc1ccc(-c2ccc(-c3c(Cc4ccc(O)cc4O)sc4ccccc34)cc2)cc1 | 120 | Decrease [2]: 20%
O=C(O)[C@@H](Cc1ccccc1)Oc1ccc(-c2ccc(-c3c(Cc4ccccc4)oc4ccccc34)cc2)cc1 | – | Decrease [3]: 35%
O=C(O)c1ccc(S(=O)(=O)Oc2ccc(-c3ccc(-c4c(Cc5ccccc5)oc5ccccc45)cc3)cc2)cc1O | – | Decrease [2]: 18%
CC(Cc1ccccc1)(Oc1ccc(-c2ccc(-c3c(Cc4ccccc4)oc4ccccc34)cc2)cc1)C(=O)O (centres undefined) | – | Decrease [3]: 28%; Decrease [2]: 30%
CCCCc1oc2ccccc2c1Cc1ccc2cc(O)ccc2c1 | 1300 | –
Cc1oc(-c2ccc(C(F)(F)F)cc2)nc1-c1ccc(-c2ccc(OCn3cnnn3)cc2)cc1 | 900 | –
CCCCc1sc2ccccc2c1-c1ccc(-c2ccc(O[C@H](Cc3ccccc3)C(=O)O)cc2)cc1 | 170 | Decrease [3]: 27%
COC(=O)C(CCNC(=O)c1ccccc1C(=O)O)Oc1c(Br)cc(-c2ccc(-c3c(Cc4ccccc4)sc4ccccc34)cc2)cc1Br (centres undefined) | 54 | –
CCCCc1oc2ccccc2c1Cc1ccc2c(Br)c(OCC(=O)O)ccc2c1 | 1400 | –
CCCCc1oc2ccccc2c1Cc1ccc2c(I)c(OC(Cc3ccccc3)C(=O)O)ccc2c1 (centres undefined) | 320 | –
CC(=O)Oc1cc(S(=O)(=O)Oc2ccc(-c3ccc(-c4coc5ccccc45)cc3)cc2)ccc1C(=O)O | 1160 | –
Cc1oc(-c2ccc(C(F)(F)F)cc2)nc1-c1ccc2c(Br)c(OCC(=O)O)ccc2c1 | 1300 | –
CCCCc1oc2ccccc2c1Cc1ccc2c(Br)c(OCn3cnnn3)ccc2c1 | 700 | –
Oc1ccc(-c2ccc(-c3c(Cc4ccccc4)oc4ccccc34)cc2)cc1Br | – | Average inhibition [4]: -59
CCCCc1oc2ccccc2c1C(=O)c1ccc2c(Br)c(OCn3cnnn3)ccc2c1 | 1100 | Decrease [3]: 25%
O=C(O)CCNc1cc(-c2ccc(-c3c(Cc4ccccc4)oc4ccccc34)cc2)ccc1OCCc1ccccc1 | 140 | Decrease [2]: 17%

Compound | IC50 [1] [nM] | further results
Oc1ccc(Cc2sc3ccccc3c2-c2ccc(-c3ccc(O)cc3)cc2)cc1 | 1080 | –
O=C(O)[C@@H](Cc1ccccc1)Oc1ccc(-c2ccc(-c3c(C(O)c4ccccc4)oc4ccccc34)cc2)cc1 (some centres undefined) | 110 | Decrease [3]: -1%; Decrease [2]: 21%
CCCCc1oc2ccccc2c1C(O)c1ccc2cc(O)ccc2c1 (centres undefined) | 1100 | –
COc1ccc(Cc2sc3ccccc3c2-c2ccc(-c3ccc(O[C@H](Cc4ccccc4)C(=O)O)cc3)cc2)c(OC)c1 | – | Decrease [2]: 24%
COc1ccc(-c2cc(-c3ccc(-c4c(Cc5ccccc5)sc5ccccc45)cc3)cc(-c3ccc(OC)cc3)c2OCC(=O)O)cc1 | – | Decrease [2]: 26%
O=C(O)C(Cc1ccccc1)Oc1ccc(-c2ccc(-c3c(Cc4ccccc4)oc4ccccc34)cc2)cc1 (centres undefined) | – | Decrease [3]: 40%
CCCCc1oc2ccccc2c1C(=O)c1ccc2c(Br)c(OC(Cc3ccccc3)C(=O)O)ccc2c1 (centres undefined) | 1200 | –
COc1cccc(-c2cc(-c3ccc(-c4c(Cc5ccccc5)sc5ccccc45)cc3)ccc2OCC(=O)O)c1OC | 71 | –
Oc1c(Br)cc(-c2ccc(-c3c(Cc4ccccc4)oc4ccccc34)cc2)cc1Br | – | Average inhibition [4]: -43
Oc1ccc(-c2ccc(-c3c(Cc4ccc(O)cc4O)sc4ccccc34)cc2)cc1 | 580 | –
O=C(O)c1ccc(S(=O)(=O)Oc2c(Br)cc(-c3ccc(-c4c(Cc5ccccc5)sc5ccccc45)cc3)cc2Br)cc1O | – | Decrease [3]: 25%
O=C(O)[C@@H](Cc1ccccc1)Oc1ccc(-c2ccc(-c3c(Cc4ccccc4)sc4ccccc34)cc2)cc1 | – | Decrease [3]: 37%
CCCCc1sc2ccccc2c1-c1ccc(-c2ccc(O)cc2)cc1 | 700 | –
Cc1oc(-c2ccc(C(F)(F)F)cc2)nc1-c1ccc(-c2ccc(OC(Cc3ccccc3)C(=O)O)cc2)cc1 (centres undefined) | – | Decrease [2]: 27%
O=C(O)[C@@H](Cc1ccccc1)Oc1ccc(-c2ccc(-c3nc4cccnc4n3Cc3ccccc3)cc2)cc1 | – | Average inhibition [4]: -19
COc1ccc(Cc2sc3ccccc3c2-c2ccc(-c3ccc(O[C@H](Cc4ccccc4)C(=O)O)cc3)cc2)cc1OC | 120 | Decrease [2]: 24%
C[C@@H](Oc1ccc(-c2ccc(-c3c(Cc4ccccc4)oc4ccccc34)cc2)cc1)C(=O)O | – | Decrease [3]: 39%; Decrease [2]: -1%
COc1ccc(-c2cc(-c3ccc(-c4c(Cc5ccccc5)sc5ccccc45)cc3)cc(Br)c2OCC(=O)O)c(OC)c1 | 47 | –
CCCCc1sc2ccccc2c1-c1ccc(-c2ccc(O[C@@H](C(=O)O)c3ccccc3)cc2)cc1 | 110 | Decrease [3]: 28%
COc1ccc(-c2cc(-c3ccc(-c4c(Cc5ccccc5)sc5ccccc45)cc3)cc(Br)c2OCC(=O)O)cc1 | – | Decrease [2]: 30%
Oc1c(I)cc(-c2ccc(-c3c(Cc4ccccc4)sc4ccccc34)cc2)cc1I | 520 | –

From ChEMBL document CHEMBL1132993, “Novel benzofuran and benzothiophene biphenyls as inhibitors of protein tyrosine phosphatase 1B with antihyperglycemic properties” (J Med Chem, 2000)
